Measured values from PubChem BioAssay AID624466 (The Scripps Research Institute Molecular Screening Center, 2012).
Hit rate of the full screen: of about 360,000 compounds, about 5,400 (1.5%) were called active. The sample holds actives, similar compounds and a random draw of the others, so the mix is not that of the screen.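 Rule for the calls: active = inhibition above a per-plate cutoff, the mean inhibition of test compounds on that plate plus 3 SD (cut at about 49% in these data); inactive = the rest.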

The molecules below were run against Trace amine-associated receptor 1 (Homo sapiens) (UniProt Q96RJ0) (assay: human TAAR1 antagonists, primary screen, Fluo-8 calcium fluorescence, CHO RD-HGA16 cells (AID 624466;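 note: 0% = DMSO plus EC80 beta-PEA response and 100% = DMSO alone without agonist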)). Conditions: CHO RD-HGA16 TAAR1, Fluo-8 calcium fluorescence, antagonist; at 3 µM; stronger effect = higher value.
Chain of Trace amine-associated receptor 1 (Homo sapiens) (Q96RJ0 whole entry, looked up): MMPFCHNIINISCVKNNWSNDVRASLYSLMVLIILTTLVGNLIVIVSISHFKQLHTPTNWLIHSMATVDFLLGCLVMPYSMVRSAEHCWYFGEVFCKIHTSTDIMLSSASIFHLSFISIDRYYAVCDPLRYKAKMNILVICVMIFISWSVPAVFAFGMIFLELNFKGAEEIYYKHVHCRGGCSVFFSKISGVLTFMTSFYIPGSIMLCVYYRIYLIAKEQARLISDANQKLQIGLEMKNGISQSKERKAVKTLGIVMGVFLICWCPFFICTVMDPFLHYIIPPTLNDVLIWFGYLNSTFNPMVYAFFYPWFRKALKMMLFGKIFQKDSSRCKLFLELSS
Outline: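 Test system: RD-HGA16 CHO cells with stable hTAAR1 and Gα16 / Probe or stimulus: EC80 β-phenethylamine stimulus / Times: seeding 17-24 h prior, 75-min 37 °C, 30-min RT dye loading / Detection: Fluo-8 calcium-sensitive fluorescence / Read-out basis: % inhibition scaled between DMSO and EC80 PEA controls / Repeats: singlicate, one well per test compound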
With `COC(=O)c1ccc(Oc2nc(Nc3ccc(F)cc3)nc(N3CCCC3)n2)cc1` the inhibition was -16.1% (inactive). For `CC(C)CC1NC(=O)c2cc(Cl)ccc2-n2c1nc1ccccc1c2=O` (configuration not stated), the inhibition was -6.66% (inactive). With `Cc1nc(N2CCN(c3ccccn3)CC2)c2c(C)c(C(=O)Nc3ccc(F)cc3)sc2n1` the inhibition was 58% (active). For `CSc1ccccc1C(=O)NCc1ccccc1`, the inhibition was 3.42% (inactive). With `Cc1cc(Br)cn2c(Cc3ccccc3C(F)(F)F)c(-c3ccc(C#N)cc3)nc12` the inhibition was 3.16% (inactive). With `COc1ccc(C2CC(=O)Oc3ccc(C(C)(C)C)cc32)cc1` (configuration not stated) the inhibition was 52.5% (active). With `Cc1cc(OC(=O)NCCc2ccc(F)cc2)ccc1F` the inhibition was -10.5% (inactive). With `COc1ccc(CNC(=O)COC(=O)c2sccc2C)cc1OC` the inhibition was -9.87% (inactive). With `O=C(N[C@H](C(=O)N1CCC[C@H]1C(=O)NCCc1ccccc1Cl)c1ccccc1)c1ccccc1` the inhibition was 56.7% (active). `CC(C)Nc1ncnc2c1nnn2Cc1ccccc1` was tested, and the inhibition was -8.98% (inactive). For `CC(=O)c1c(C)[nH]c(C(=O)COC(=O)c2cccs2)c1C`, the inhibition was 36% (inactive). For `C=CCC[C@@H](Cc1ccc(F)cc1)C(=O)OC[C@@H](C)NC(=O)[C@H](CC=C)CC(=O)N(CCO)Cc1ccccc1`, the inhibition was 46.1% (inactive). For `Cc1ccc(-c2noc(CNC(=O)c3ccoc3C)n2)cc1`, the inhibition was -42.9% (inactive). With `COC(=O)Cc1nnn2c1[C@H](C)[C@@H](OC)c1cc(Br)ccc1-2` the inhibition was 1.99% (inactive). `COc1ccc(NC(=O)N(C)C[C@@H]2OCCCC[C@@H](C)Oc3ccc(NC(=O)NC4CCCCC4)cc3C(=O)N([C@H](C)CO)C[C@@H]2C)cc1` was tested, and the inhibition was 2.84% (inactive). With `CCCCNC(=O)CCn1nc(-c2ccc(Cl)cc2)ccc1=O` the inhibition was -14.1% (inactive). `CN(CC(=O)Nc1c(Cl)cccc1Cl)C(=O)CNC(=O)C1CCCCC1` was tested, and the inhibition was -8.13% (inactive). In the case of `S=C(NN=C1CCN(Cc2ccccc2)CC1)NC1CCCCC1`, the inhibition is reported as -2.21% (inactive). For `O=S(=O)(NCC1CCCO1)c1cnc(Cl)c(Cl)c1` (configuration not stated), the inhibition was 12.4% (inactive). In the case of `Clc1ccc(Nc2ncnc3c2nnn3Cc2ccccc2)cc1`, the inhibition is reported as 59.2% (active). For `Cc1ccc(NC(=O)COc2coc(CN3CCc4ccccc4C3)cc2=O)cc1Cl`, the inhibition was -6.95% (inactive). For `Cn1nnc(NC(=S)NC(=O)c2ccccc2)n1`, the inhibition was -35% (inactive). With `O=C(COC(=O)CCc1nc2ccccc2c(=O)[nH]1)Nc1ccc(N2CCOCC2)cc1` the inhibition was 0.61% (inactive). In the case of `Nc1nc2c(ncn2[C@@H]2O[C@H](C(=O)N[C@H](Cc3ccccc3)C(=O)NCC3CCCCC3)[C@@H](O)[C@H]2O)c(=O)[nH]1`, the inhibition is reported as -12.4% (inactive). For `O=C(Cn1cncn1)N/N=C/c1c2ccccc2cc2ccccc12`, the inhibition was -12.2% (inactive). For `Cc1ccc(S(=O)(=O)N[C@H](CO)C(C)C)cc1`, the inhibition was -9.25% (inactive). In the case of `Cc1ccc(NC(=O)Nc2cc(-c3ccccc3)nn2C)cc1Cl`, the inhibition is reported as 8.7% (inactive). `NC(c1ccccc1)c1csc(NC(=O)Nc2cccc(C(F)(F)F)c2)n1` (configuration not stated) was tested, and the inhibition was 35.6% (inactive). In the case of `CC(=O)Nc1ccc(-c2csc(NC(=O)Nc3ccccc3)n2)cc1`, the inhibition is reported as 63.2% (active). For `CCCC(CNC(=O)COC(=O)C1=NNC(=O)CC1)c1ccc(Cl)cc1Cl` (configuration not stated), the inhibition was -3.84% (inactive). With `COCCCNC(=O)C1CC(=O)N(c2ccc(C)cc2)C1` (configuration not stated) the inhibition was -3.91% (inactive). For `O=C(NCC1CCCO1)c1cc2c([nH]c3ccccc32)c(-c2ccc(F)cc2)n1` (configuration not stated), the inhibition was 74.8% (active). In the case of `COc1ccc2cc(C(=O)NCC3CCCO3)[nH]c2c1` (configuration not stated), the inhibition is reported as -16.3% (inactive). `O=C(NCCCO)c1cc2c([nH]c3ccccc32)c(-c2ccc(F)cc2)n1` was tested, and the inhibition was 23.9% (inactive). With `CC(=O)Nc1cccc(-c2cc(NC=O)c3ncc(-c4ccc(F)c(Cl)c4)n3c2)c1` the inhibition was 39% (inactive). For `Cc1c(C)n2c(SCC(=O)N3CCCC3)nnc2[nH]c1=O`, the inhibition was -9.03% (inactive). With `CN1CCCCC(NC(=O)C(C)(C)C)C1=O` (configuration not stated) the inhibition was -14% (inactive). `COC(=O)/C=C\C(=O)Nc1cccc([N+](=O)[O-])c1` was tested, and the inhibition was -1.13% (inactive). With `Cc1ccc(/C=C/C(=O)Nc2cc(S(=O)(=O)N3CCCCCC3)ccc2OCC(F)(F)F)o1` the inhibition was -13.9% (inactive). With `Cc1ccc(/C=C/C(=O)Nc2ccc([N+](=O)[O-])c(NC(=O)/C=C/c3ccc(C)o3)c2)o1` the inhibition was 48.8% (active). In the case of `CC(C(=O)N=Nc1c(O)n(C)c2ccc(Br)cc12)n1cnc2ccccc2c1=O` (configuration not stated), the inhibition is reported as -6.29% (inactive). With `COCc1[nH]nc2c1C(c1ccccc1)N(c1ccccc1)C2=O` (configuration not stated) the inhibition was -20.8% (inactive). In the case of `O=[N+]([O-])c1ccc(N2CCNCC2)cc1NCc1cccnc1`, the inhibition is reported as 13.4% (inactive). `COc1ccc(Cc2nnc(NC(=O)c3cc(OC)c(OC)c(OC)c3)s2)cc1OC` was tested, and the inhibition was -43.4% (inactive). In the case of `COC(=O)c1sccc1NC(=O)CCC1CCCC1`, the inhibition is reported as 15.8% (inactive). `COC(=O)c1sccc1NC(=O)c1cc(OC)c(OC)c(OC)c1` was tested, and the inhibition was 52.3% (active). `CCOC(=O)[C@]12CCC=C1N(Cc1ccco1)C(=O)[C@H](CC(=O)NCc1cccc(C(F)(F)F)c1)C2` was tested, and the inhibition was -12.7% (inactive). `CCOc1ccccc1CN1CCN(C2CCC2)CC1CCO` (configuration not stated) was tested, and the inhibition was 6.95% (inactive). For `Cc1cccc(S(=O)(=O)CC(=O)Nc2nc(-c3ccccc3)cs2)c1`, the inhibition was 53.8% (active). `O=C(c1ccc2ccccc2n1)N1CCN(c2ccccc2Cl)CC1` was tested, and the inhibition was 20.4% (inactive). For `COc1ccc2[nH]cc(/C=C(/C#N)S(=O)(=O)c3ccccc3)c2c1`, the inhibition was 51% (active). In the case of `CCCNC(=O)C1(C)CCN(Cc2csc(-c3ccc(Cl)cc3)n2)C1` (configuration not stated), the inhibition is reported as -5.66% (inactive). In the case of `CCOc1ccc(NC(=O)N2CC=C(n3c(=O)[nH]c4ccccc43)CC2)cc1`, the inhibition is reported as 62% (active). In the case of `CC[C@@H]1CCCCc2ccccc2[C@@H](C(=O)C[C@H](O)CC(C)=O)OC1=O`, the inhibition is reported as 13.4% (inactive). In the case of `COc1ccc(CC(=O)Nc2c(C(N)=O)oc3ccccc23)cc1`, the inhibition is reported as 62.3% (active). In the case of `O=C(Nn1c(-c2ccc(Cl)cc2)nc2ccccc2c1=O)c1cccnc1Cl`, the inhibition is reported as 15.6% (inactive). For `CC(C)n1ncc2c(C(=O)Nc3ccc(CC#N)cc3)cc(C3CC3)nc21`, the inhibition was 35.5% (inactive). With `COc1ccc(SSc2ccc(OC)cc2C(=O)O)c(C(=O)O)c1` the inhibition was -9.02% (inactive). With `Cc1ccc(N)cc1CN1CCN(c2ncc(Cc3ccccc3)cn2)CC1` the inhibition was -11.9% (inactive). In the case of `COc1ccccc1C(=O)Nc1ccc(C)c(S(=O)(=O)N2CCCCC2)c1`, the inhibition is reported as 35.1% (inactive). `CCOc1ccc(C(=O)NC(=S)Nc2ccc(NC(=O)C(C)C)cc2)cc1[N+](=O)[O-]` was tested, and the inhibition was 38.4% (inactive). For `C=CC[C@]12C[C@@]3(O[C@H](c4ccc(C(F)(F)F)cc4)N=C3C[C@H](c3ccc(OC)cc3)[C@H]1C)N(C1CCN(Cc3ccccc3)CC1)C2=O`, the inhibition was -52.6% (inactive). For `O=C(Cc1ccccc1)Nc1c(Cl)ccc2nsnc12`, the inhibition was 3.32% (inactive). `Cc1ccc(Cn2cc(CN3CC(N4CCN(C)CC4)CS3(=O)=O)nn2)cc1` (configuration not stated) was tested, and the inhibition was -10.1% (inactive). `COC(=O)c1cc(OC)c(OC)cc1NC(=O)CSc1ccc(C)cc1` was tested, and the inhibition was -0.75% (inactive). With `Cc1ccc(C)c(S(=O)(=O)n2cnc3ccccc32)c1` the inhibition was -29.5% (inactive). For `CCCCC(=O)NNC(=S)NC(=O)C(c1ccccc1)c1ccccc1`, the inhibition was 106% (active). With `O=C(NS(=O)(=O)c1cccs1)[C@H]1O[C@@H](n2ccc(=O)[nH]c2=O)[C@H](O)[C@@H]1O` the inhibition was -23.6% (inactive). For `C/C(=N\Nc1ncc(Cl)cc1Cl)c1ccc(S(=O)(=O)NCc2ccco2)cc1`, the inhibition was 49.3% (active). With `Cc1ccc(-c2nn(-c3ccccc3)cc2C(=O)Nc2cccc(S(=O)(=O)N3CCOCC3)c2)cc1` the inhibition was 11% (inactive). With `Cc1ccc2nc(-c3ccncc3)cc(C(=O)Nc3ccc(OC(F)F)cc3)c2c1` the inhibition was -4.36% (inactive). With `CCO[C@H]1OC(C(=O)NCc2ccccc2)=C[C@@H](c2coc3ccccc3c2=O)[C@@H]1CCCO` the inhibition was 1.58% (inactive). In the case of `Cc1cc(C(=O)N2CCN(c3ccccn3)CC2)c(C)o1`, the inhibition is reported as 1.13% (inactive). `O=C1Nc2ccccc2C1=NN=Cc1ccco1` was tested, and the inhibition was -11.4% (inactive). For `C=CCC[C@H](CCCCC)OC(=O)/C=C/[C@H](O)[C@@H](O)C[C@@H](O)CC=C`, the inhibition was -19.3% (inactive). `Cc1ncc([N+](=O)[O-])n1CCOC(=O)c1ccc(Br)cc1` was tested, and the inhibition was 11.2% (inactive). With `Nc1[nH]c(C(=O)c2ccc(Br)cc2)c(-c2ccc3c(c2)OCO3)c1C(=O)NCCc1c[nH]c2ccccc12` the inhibition was -6.65% (inactive). With `O=C(Nc1ccncc1)Nc1ccc(F)cc1` the inhibition was 57.8% (active). `COc1ccc(-c2cc(C(=O)Nc3ccccc3O)c3ccccc3n2)cc1` was tested, and the inhibition was 86.9% (active). In the case of `Cc1ccc(C(=O)NCC(=O)OCc2nnc(-c3ccccc3)o2)cc1`, the inhibition is reported as -15.8% (inactive). With `O=C(CN1CCCSc2ccccc21)N1CCN(S(=O)(=O)c2ccccc2)CC1` the inhibition was 18.8% (inactive). In the case of `Cc1cc(NC(=O)COC(=O)c2ccc(F)c(S(=O)(=O)N3CCOCC3)c2)no1`, the inhibition is reported as -19.8% (inactive). For `O=C(COC(=O)Cc1ccccc1F)NCCc1ccccc1`, the inhibition was 72.9% (active). In the case of `COc1ccc(OC)c(CN2C(=O)CCC2(C)c2nnnn2Cc2ccccc2)c1` (configuration not stated), the inhibition is reported as -20.4% (inactive). In the case of `CC(C)(C)NC(=O)CN(C(=O)c1csnn1)c1ccccc1-c1ccccc1`, the inhibition is reported as 5.99% (inactive). In the case of `O=C(NCCCN1CCOCC1)c1cn(-c2ccccc2)nc1-c1ccc(F)cc1`, the inhibition is reported as 3.41% (inactive). With `CCC1(C)COC(c2ccc(OC)c(OC)c2)OC1` (configuration not stated) the inhibition was -18.6% (inactive).
